Published values from different studies.
Each line is one published result; the experiments were not run side by side.
Target: Mitogen-activated protein kinase kinase kinase 9 (MAP3K9, Homo sapiens, UniProt P80192)

| SMILES | assay | conditions | remaining binding [%] |
| --- | --- | --- | --- |
| O=C(c1ccc(Nc2ncc(Cl)c(-c3cc4ccccc4s3)n2)cc1)N1CCC(N2CCCC2)CC1 | binding, competition with immobilised ligand | 1 µM | 4.3 |
| C[C@H](NC(=O)c1cnc2n1[C@](C)(Cc1ccc(C#N)cc1)C(=O)N2c1cc(Cl)c(F)c(Cl)c1)C(=O)NC1(c2ccccn2)CC1 | cell-free assay, competition with immobilised ligand | 1 µM | 100 |
| CNC(=O)[C@@H]1CC[C@@H](n2c(-c3ccc4cnccc4c3)nc3ccc(C(=O)NCc4cccc(C(N)=O)c4)cc32)C1 | binding, competition with immobilised ligand | 1 µM | 100 |
| C[C@@H]1CCN(c2nccc(-c3cnn4ncccc34)n2)C1 | binding | 1 µM | 100 |
| O=C(Nc1c[nH]nc1C(=O)NC1CCNCC1)c1cc(F)cc(F)c1 | binding, competition with immobilised ligand | 1 µM | 100 |
| CC1CCCN1c1nccc(-c2cnn3ncccc23)n1 (stereo not shown) | binding | 1 µM | 100 |
| N#Cc1ccccc1CSc1nnc2c(n1)[nH]c1ccccc12 | binding, competition with immobilised ligand | 10 µM | 98 |
| CCN1CCN(Cc2ccc(C(=O)Nc3ccc(C)c(Oc4ccc5c(c4)CC(=O)N5)c3)cc2C(F)(F)F)CC1 | binding, competition with immobilised ligand | 1 µM | 100 |
| CC(C)(C)c1ccc(-c2nc(CBr)nn2-c2cccc(O)c2)cc1 | cell-free assay, competition with immobilised ligand | 10 µM | 91 |
| Cc1cnn2ncc(-c3ccnc(N(C)C)n3)c2c1 | binding | 1 µM | 100 |
| CN([C@@H]1CCc2c(CC(=O)O)c3ccccc3n2C1)S(=O)(=O)c1ccc(F)cc1 | cell-free assay, competition with immobilised ligand | 1 µM | 100 |
| COc1cnc(Nc2cccc(S(N)(=O)=O)c2)nc1N1CCN(c2ccccc2)CC1 | binding, competition with immobilised ligand | 1 µM | 73 |
| C[C@@]1(Cc2ccc(C#N)cc2)C(=O)N(c2cc(Cl)cc(Cl)c2)c2ncc(C(=O)NC3(c4nc(C5CCC5)no4)CC3)n21 | cell-free assay, competition with immobilised ligand | 1 µM | 100 |
| c1cnn2ncc(-c3ccnc(N4CCC45COC5)n3)c2c1 | binding | 1 µM | 85 |
| C[C@@H]1CN(c2ccc3ncc(-c4ccc5[nH]nc(C6CC6)c5c4)n3n2)C[C@H](C)O1 | binding, competition with immobilised ligand | 0.5 µM | 100 |
| Nc1c(C(=O)NCc2ccc(C(=O)NCCCC3CCCCC3)cc2)cnn1-c1ccccc1 | cell-free assay, competition with immobilised ligand | 0.1 µM | 96 |
| FC(F)(F)Oc1cccc(-c2cnc3ccc(-c4ccncc4)nn23)c1 | cell-free assay, competition with immobilised ligand | 5 µM | 77 |
| CN(C)c1ncnc(-c2ccc3nc(Nc4cc(CN5CCN(C(=O)CC(F)(F)F)CC5)ccn4)[nH]c3c2)c1Cl | cell-free assay, competition with immobilised ligand | 1 µM | 90 |
| CN(C)c1nccc(-c2cnc3ncccn23)n1 | binding | 1 µM | 65 |
| Cc1cnc(Nc2ccc(C(=O)N3CCC(N4CCCC4)CC3)cc2)nc1-c1cc2ccccc2s1 | binding, competition with immobilised ligand | 1 µM | 3.3 |
| CCCCN(CCCC)C(=O)CN1C[C@@H](c2cc(OC)c3c(c2)OCO3)[C@H](C(=O)O)[C@H]1CC(C)(C)CCC | cell-free assay, competition with immobilised ligand | 1 µM | 98.8 |
| CN(c1nccc(-c2cnn3ncccc23)n1)C1CC1 | binding | 1 µM | 85 |
| O=C(c1ccc(Nc2ncc(Cl)c(-c3ccc(Cl)s3)n2)cc1)N1CCC(N2CCCC2)CC1 | binding, competition with immobilised ligand | 1 µM | 8.9 |
| CN(C)c1ncc(F)c(-c2cnn3ncccc23)n1 | binding | 1 µM | 100 |
| COc1cc(-c2cn(C3CCc4c(F)cccc4N(CC(F)(F)F)C3=O)nn2)ccc1-n1cnc(C)c1 (stereo not shown) | cell-free assay, competition with immobilised ligand | 1 µM | 100 |
